One data set deals with CWR22R. The data set is described as follows: Antiproliferative activity against human 22Rv1 expressing AR assessed as reduction in cell viability incubated for 6 days by CCK-8 assay. The data set is classed as functional, cell-based. Particulars: 22Rv1, 144 h. A digest of the protocol:
(§1)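 Cell proliferation assay run on LNCaP/AR, VCaP, 22Rv1, PC-3 and L-02 cells, with PC-3 and L-02 serving as AR-independent toxicity controls. IC50 fitted in GraphPad Prism 5 as the mean of at least two experiments, each in duplicate. Deviations under 35%.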

A further data set deals with L02. Kind of data set: Cytotoxicity against human L02 assessed as reduction in cell viability incubated for 6 days by CCK-8 assay. The data set is classed as cell-based. The note with it: L02, 144 h. A digest of the protocol: as §1
For data set [1], the target named is T1, Androgen receptor (Homo sapiens) (UniProt P10275).
T1 sequence (whole entry): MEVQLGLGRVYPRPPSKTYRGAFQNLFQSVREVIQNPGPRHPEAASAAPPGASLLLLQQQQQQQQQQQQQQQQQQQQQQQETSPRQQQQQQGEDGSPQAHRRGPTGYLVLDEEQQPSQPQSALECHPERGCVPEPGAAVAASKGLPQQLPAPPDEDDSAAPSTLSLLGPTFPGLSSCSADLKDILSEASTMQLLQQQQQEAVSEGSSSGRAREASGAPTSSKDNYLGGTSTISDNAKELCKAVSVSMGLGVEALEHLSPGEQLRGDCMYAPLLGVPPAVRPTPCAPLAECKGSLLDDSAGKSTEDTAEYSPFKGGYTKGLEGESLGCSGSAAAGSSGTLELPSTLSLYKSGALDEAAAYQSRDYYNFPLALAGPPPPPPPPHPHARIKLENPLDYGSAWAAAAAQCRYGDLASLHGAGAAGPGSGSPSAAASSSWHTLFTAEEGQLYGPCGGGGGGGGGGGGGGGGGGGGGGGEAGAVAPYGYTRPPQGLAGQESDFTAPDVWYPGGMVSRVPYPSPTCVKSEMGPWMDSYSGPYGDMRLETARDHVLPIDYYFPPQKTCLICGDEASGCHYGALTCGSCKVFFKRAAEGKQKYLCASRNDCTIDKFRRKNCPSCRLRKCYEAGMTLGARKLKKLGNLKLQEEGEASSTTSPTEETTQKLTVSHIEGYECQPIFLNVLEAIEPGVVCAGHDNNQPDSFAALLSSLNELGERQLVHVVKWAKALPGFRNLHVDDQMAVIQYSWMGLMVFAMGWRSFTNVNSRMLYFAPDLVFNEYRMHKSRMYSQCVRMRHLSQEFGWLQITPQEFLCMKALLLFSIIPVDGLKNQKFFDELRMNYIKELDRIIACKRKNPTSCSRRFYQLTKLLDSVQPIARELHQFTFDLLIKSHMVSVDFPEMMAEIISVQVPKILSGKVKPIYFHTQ
Kind of data set: Inhibition of EGFP-tagged AR (unknown origin) transfected in human WPMY1 cells assessed as reduction in R1881-induced nuclear translocation of AR at 20 uM incubated for 24 hrs by Hoechst 33342 staining based fluorescence microscopy. The data set is classed as cell-based. A digest of the protocol: (§2)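 WPMY-1 cells transfected with EGFP-tagged wt-AR or AR-F876L. Treated with vehicle or 20 µM compound, with or without 0.5 nM R1881, for 24 h. Nuclei labelled with Hoechst 33342 and AR localisation imaged by fluorescence.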

A short description of data set [2]: Solubility of compound in PBS incubated for 24 hrs by HPLC analysis. Format: physicochemical. The gist of the method:
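Solubility determined in PBS at 25 ℃ by the saturation shake-flask method. Quantified against calibration curves.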

Data set [3] addresses Bromodomain-containing protein 4 (Homo sapiens) (UniProt O60885). Kind of data set: Inhibition of BRD4 (unknown origin) by alpha-screen assay.
Data set [4] has as its system T2, Androgen receptor (Homo sapiens), P10275 [F877L].
T2 sequence (whole entry): T1 sequence (whole entry) with F877L
Kind of data set: Inhibition of EGFP-tagged AR F876L mutant (unknown origin) transfected in human WPMY1 cells assessed as reduction in R1881-induced nuclear translocation of AR F876L at 20 uM incubated for 24 hrs by Hoechst 33342 staining based fluorescence microscopy. The data set is classed as cell-based. A digest of the protocol: as §2

Data set [5] concerns the target T1, Androgen receptor (Homo sapiens). Kind of data set: Inhibition of AR (unknown origin) transfected in human PC3 cells assessed as receptor transactivation at 0.1 to 30 uM incubated for 24 hrs by dual luciferase reporter gene assay. The data set is classed as cell-based.
Data set [6] is described as follows: Stability of compound in nutrient medium with fetal bovine serum and antibiotic incubated for 6 days by HPLC analysis. The note with it: 144 h.
The target of data set [7] is T1, Androgen receptor (Homo sapiens). The data set is described as follows: Inhibition of AR in human HEK293 cells assessed as decrease in receptor transactivation at 10 uM incubated for 24 hrs by dual luciferase reporter gene assay. Format: cell-based. A digest of the protocol:
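HEK 293 cells transiently co-transfected with wt-AR expression vector and an androgen-responsive luciferase reporter construct. Cells given 2 nM testosterone plus 10 µM test compound (final concentrations). Read-out by luciferase, mean ± SD, n = 3.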

Data set [8] relates to VCaP. The data set is described as follows: Inhibition of AR protein expression in human VCaP cells at 10 to 30 uM incubated for 24 hrs by Western blot analysis. The data set is classed as functional, cell-based. A digest of the protocol:
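LNCaP, VCaP and 22Rv1 cells grown in medium with 10% (v/v) FBS. Treated with compounds or DMSO for 24 h. AR-full and AR splice-variant protein then assessed by western blot.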

In data set [9] the test system is VCaP. Kind of data set: Antiproliferative activity against human VCaP expressing AR assessed as reduction in cell viability incubated for 6 days by CCK-8 assay. Format: functional, cell-based. The note with it: 144 h. The gist of the method:
as §1

Structures are written as SMILES. Residue numbers refer to the chain shown, from its start. pIC50: −log10 of the molar value. Values after ≈ are worked out from the molar mass of the structure shown. Active and inactive are the calls of the source. No cut-off for these calls is given here. Bounds are passed on as bounds.

Consider `C[C@@H](Cn1ccc(-c2ccc(C#N)c(Cl)c2)n1)Nc1cccc2ncccc12`, for which the values for the negative logarithm of the IC50 (pIC50) in the data set with CWR22R, with L02 and in the data set with VCaP [9] were 5.41, 4.78 and 6.14, respectively. Also, the inhibition result (in [1]; in [4]; in [5]; in [7]; in the data set with VCaP [8]) was “Active” each time. Also, the solubility at 24 h in data set [2] is below 2.52 µM. Also, the inhibition entry in [3] was “inactive”. Moreover, the Stability entry in [6] is given as “Stable”.

As to `C[C@@H](Cn1ccc(-c2ccc(C#N)c(Cl)c2)n1)Nc1ncnc2nc[nH]c12`, the negative-log IC50 (pIC50) was 5.37 in the data set on CWR22R, 4.55 in the data set with L02 and 6.19 with VCaP [9]. Moreover, the inhibition entry (in data set [1]; in [4]; in data set [5]; in data set [7]; with VCaP [8]) was “Active” each time. Also, the solubility at 24 h in [2] was determined as 24.5 µM (≈ 9.27 µg/mL). Besides, the inhibition result in data set [3] was “inactive”. Also, the Stability result in data set [6] is given as “Stable”.
